In ChEMBL document CHEMBL3046615, “Isolation of nematicidal compounds from Tagetes patula L. yellow flowers: structure-activity relationship studies against cyst nematode Heterodera zeae infective stage larvae” (2011):
Calls of active or inactive are those of the source. The rule behind the calls is not given here.

Legend:
[1] = system: Heterodera zeae; assay: Nematicidal activity against Heterodera zeae infective stage larvae assessed as nematode mortality at 0.5% under light conditions measured 72 hr post dose by stereoscopic microscopy; format: functional
Procedure, shortened: (§1)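 Freshly hatched H. zeae second-stage juveniles, 100 per Petri plate, three replicates. Samples in MeOH, DMSO or water were tested in glass cavity blocks; petroleum ether samples were dried onto the block and larvae transferred on agar pieces. Percentages are dilutions of 30 mg/mL stocks (extracts/fractions) or 1 mg/mL stocks (pure compounds). Incubated at 28 ± 2 °C in light or dark box; mortality averaged over three replicates.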

[2] = system: Heterodera zeae; assay: Nematicidal activity against Heterodera zeae infective stage larvae assessed as nematode mortality at 0.5% under light conditions measured 48 hr post dose by stereoscopic microscopy; format: functional; procedure, shortened: as §1
[3] = system: Heterodera zeae; assay: Nematicidal activity against Heterodera zeae infective stage larvae assessed as nematode mortality at 1% under dark conditions measured 24 hr post dose by stereoscopic microscopy; format: functional; procedure, shortened: as §1
[4] = system: Heterodera zeae; assay: Nematicidal activity against Heterodera zeae infective stage larvae assessed as nematode mortality at 0.125% under light conditions measured 48 hr post dose by stereoscopic microscopy; format: functional; procedure, shortened: as §1
[5] = system: Heterodera zeae; assay: Nematicidal activity against Heterodera zeae infective stage larvae assessed as nematode mortality at 0.25% under light conditions measured 48 hr post dose by stereoscopic microscopy; format: functional; procedure, shortened: as §1
[6] = system: Heterodera zeae; assay: Nematicidal activity against Heterodera zeae infective stage larvae assessed as nematode mortality at 0.125% under light conditions measured 24 hr post dose by stereoscopic microscopy; format: functional; procedure, shortened: as §1
[7] = system: Heterodera zeae; assay: Nematicidal activity against Heterodera zeae infective stage larvae assessed as nematode mortality at 0.25% under light conditions measured 24 hr post dose by stereoscopic microscopy; format: functional; procedure, shortened: as §1
[8] = system: Heterodera zeae; assay: Nematicidal activity against Heterodera zeae infective stage larvae assessed as nematode mortality at 0.5% under light conditions measured 24 hr post dose by stereoscopic microscopy; format: functional; procedure, shortened: as §1
[9] = system: Heterodera zeae; assay: Nematicidal activity against Heterodera zeae infective stage larvae assessed as nematode mortality at 1% under light conditions measured 24 hr post dose by stereoscopic microscopy; format: functional; procedure, shortened: as §1
[10] = system: Heterodera zeae; assay: Nematicidal activity against Heterodera zeae infective stage larvae assessed as nematode mortality at 0.125% under dark conditions measured 5 to 60 min post dose by stereoscopic microscopy; format: functional, organism-based
Procedure, shortened: (§2)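 H. zeae freshly hatched second-stage juveniles, 100 per plate, three replicates, at 28 ± 2 °C under light or in a dark box. Dilutions are % of a stock: 30 mg/mL for extracts/fractions, 1 mg/mL for pure compounds. Methanol-, DMSO- or water-soluble samples were tested in glass cavity blocks. Petroleum ether-soluble samples were air-dried in the block and covered with agar pieces bearing cultured larvae. Mortality was followed over 5–60 min; each value is the mean of three experiments.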

[11] = system: Heterodera zeae; assay: Nematicidal activity against Heterodera zeae infective stage larvae assessed as nematode mortality at 0.25% under dark conditions measured 5 to 60 min post dose by stereoscopic microscopy; format: functional, organism-based; procedure, shortened: as §2
[12] = system: Heterodera zeae; assay: Nematicidal activity against Heterodera zeae infective stage larvae assessed as nematode mortality at 0.5% under dark conditions measured 5 to 60 min post dose by stereoscopic microscopy; format: functional, organism-based; procedure, shortened: as §2
[13] = system: Heterodera zeae; assay: Nematicidal activity against Heterodera zeae infective stage larvae assessed as nematode mortality at 1% under dark conditions measured 5 to 60 min post dose by stereoscopic microscopy; format: functional, organism-based; procedure, shortened: as §2
[14] = system: Heterodera zeae; assay: Nematicidal activity against Heterodera zeae infective stage larvae assessed as nematode mortality at 2% under dark conditions measured 5 to 60 min post dose by stereoscopic microscopy; format: functional, organism-based; procedure, shortened: as §2
[15] = system: Heterodera zeae; assay: Nematicidal activity against Heterodera zeae infective stage larvae assessed as nematode mortality at 5% under dark conditions measured 5 to 60 min post dose by stereoscopic microscopy; format: functional, organism-based; procedure, shortened: as §2
[16] = system: Heterodera zeae; assay: Nematicidal activity against Heterodera zeae infective stage larvae assessed as nematode mortality at 0.125% under light conditions measured 5 to 60 min post dose by stereoscopic microscopy; format: functional, organism-based; procedure, shortened: as §2
[17] = system: Heterodera zeae; assay: Nematicidal activity against Heterodera zeae infective stage larvae assessed as nematode mortality at 0.25% under light conditions measured 5 to 60 min post dose by stereoscopic microscopy; format: functional, organism-based; procedure, shortened: as §2
[18] = system: Heterodera zeae; assay: Nematicidal activity against Heterodera zeae infective stage larvae assessed as nematode mortality at 0.5% under light conditions measured 5 to 60 min post dose by stereoscopic microscopy; format: functional, organism-based; procedure, shortened: as §2
[19] = system: Heterodera zeae; assay: Nematicidal activity against Heterodera zeae infective stage larvae assessed as nematode mortality at 1% under light conditions measured 5 to 60 min post dose by stereoscopic microscopy; format: functional, organism-based; procedure, shortened: as §2
[20] = system: Heterodera zeae; assay: Nematicidal activity against Heterodera zeae infective stage larvae assessed as nematode mortality at 2% under light conditions measured 5 to 60 min post dose by stereoscopic microscopy; format: functional, organism-based; procedure, shortened: as §2
[21] = system: Heterodera zeae; assay: Nematicidal activity against Heterodera zeae infective stage larvae assessed as nematode mortality at 5% under light conditions measured 5 to 60 min post dose by stereoscopic microscopy; format: functional, organism-based; procedure, shortened: as §2
[22] = system: Heterodera zeae; assay: Nematicidal activity against Heterodera zeae infective stage larvae assessed as nematode mortality at 0.125% under dark conditions measured 48 hr post dose by stereoscopic microscopy; format: functional; procedure, shortened: as §1
[23] = system: Heterodera zeae; assay: Nematicidal activity against Heterodera zeae infective stage larvae assessed as nematode mortality at 0.25% under dark conditions measured 48 hr post dose by stereoscopic microscopy; format: functional; procedure, shortened: as §1
[24] = system: Heterodera zeae; assay: Nematicidal activity against Heterodera zeae infective stage larvae assessed as nematode mortality at 0.125% under dark conditions measured 24 hr post dose by stereoscopic microscopy; format: functional; procedure, shortened: as §1
[25] = system: Heterodera zeae; assay: Nematicidal activity against Heterodera zeae infective stage larvae assessed as nematode mortality at 0.25% under dark conditions measured 24 hr post dose by stereoscopic microscopy; format: functional; procedure, shortened: as §1
[26] = system: Heterodera zeae; assay: Nematicidal activity against Heterodera zeae infective stage larvae assessed as nematode mortality at 0.5% under dark conditions measured 24 hr post dose by stereoscopic microscopy; format: functional; procedure, shortened: as §1
[27] = system: Heterodera zeae; assay: Nematicidal activity against Heterodera zeae infective stage larvae assessed as nematode mortality at 1% under dark conditions measured 72 hr post dose by stereoscopic microscopy; format: functional; procedure, shortened: as §1
[28] = system: Heterodera zeae; assay: Nematicidal activity against Heterodera zeae infective stage larvae assessed as nematode mortality at 1% under dark conditions measured 48 hr post dose by stereoscopic microscopy; format: functional; procedure, shortened: as §1
[29] = system: Heterodera zeae; assay: Nematicidal activity against Heterodera zeae infective stage larvae assessed as nematode mortality at 1% under light conditions measured 72 hr post dose by stereoscopic microscopy; format: functional; procedure, shortened: as §1
[30] = system: Heterodera zeae; assay: Nematicidal activity against Heterodera zeae infective stage larvae assessed as nematode mortality at 1% under light conditions measured 48 hr post dose by stereoscopic microscopy; format: functional; procedure, shortened: as §1
[31] = system: Heterodera zeae; assay: Nematicidal activity against Heterodera zeae infective stage larvae assessed as nematode mortality at 0.125% under dark conditions measured 72 hr post dose by stereoscopic microscopy; format: functional; procedure, shortened: as §1
[32] = system: Heterodera zeae; assay: Nematicidal activity against Heterodera zeae infective stage larvae assessed as nematode mortality at 0.25% under dark conditions measured 72 hr post dose by stereoscopic microscopy; format: functional; procedure, shortened: as §1
[33] = system: Heterodera zeae; assay: Nematicidal activity against Heterodera zeae infective stage larvae assessed as nematode mortality at 0.5% under dark conditions measured 72 hr post dose by stereoscopic microscopy; format: functional; procedure, shortened: as §1
[34] = system: Heterodera zeae; assay: Nematicidal activity against Heterodera zeae infective stage larvae assessed as nematode mortality at 0.5% under dark conditions measured 48 hr post dose by stereoscopic microscopy; format: functional; procedure, shortened: as §1
[35] = system: Heterodera zeae; assay: Nematicidal activity against Heterodera zeae infective stage larvae assessed as nematode mortality at 0.125% under light conditions measured 72 hr post dose by stereoscopic microscopy; format: functional; procedure, shortened: as §1
[36] = system: Heterodera zeae; assay: Nematicidal activity against Heterodera zeae infective stage larvae assessed as nematode mortality at 0.25% under light conditions measured 72 hr post dose by stereoscopic microscopy; format: functional; procedure, shortened: as §1

SMILES | mortality [1] [%] | mortality [2] [%] | mortality [3] [%] | mortality [4] [%] | mortality [5] [%] | mortality [6] [%] | mortality [7] [%] | mortality [8] [%] | mortality [9] [%] | Activity [10] | Activity [11] | Activity [12] | Activity [13] | Activity [14] | Activity [15] | Activity [16] | Activity [17] | Activity [18] | Activity [19] | Activity [20] | also measured
O=C(O)c1ccc(O)cc1 [PARABEN] | 50 | 40 | 0 | 40 | 40 | 0 | 0 | 0 | 0 | inactive | inactive | inactive | inactive | inactive | inactive | inactive | inactive | inactive | inactive | inactive | Activity [21]: inactive; mortality [22]: 10%; mortality [23]: 40%; mortality [24]: 0%; mortality [25]: 0%; mortality [26]: 0%; mortality [27]: 70%; mortality [28]: 40%; mortality [29]: 100%; mortality [30]: 50%; mortality [31]: 40%; mortality [32]: 50%; mortality [33]: 50%; mortality [34]: 40%; mortality [35]: 50%; mortality [36]: 50%
CCCCCCCCCCCCCCCCO [CETYL ALCOHOL] | 100 | 80 | 70 | 0 | 50 | 0 | 0 | 60 | 70 | inactive | inactive | inactive | inactive | inactive | inactive | inactive | inactive | inactive | inactive | inactive | Activity [21]: inactive; mortality [22]: 0%; mortality [23]: 50%; mortality [24]: 0%; mortality [25]: 0%; mortality [26]: 60%; mortality [27]: 100%; mortality [28]: 80%; mortality [29]: 100%; mortality [30]: 80%; mortality [31]: 40%; mortality [32]: 80%; mortality [33]: 100%; mortality [34]: 80%; mortality [35]: 40%; mortality [36]: 80%
COc1c(O[C@@H]2O[C@H](CO)[C@@H](O)[C@H](O)[C@H]2O)cc2oc(-c3ccc(O)c(O)c3)c(O)c(=O)c2c1O [PATULITRIN] | 50 | 0 | 0 | 0 | 20 | 0 | 0 | 0 | 0 | inactive | inactive | inactive | inactive | inactive | inactive | inactive | inactive | inactive | inactive | inactive | Activity [21]: inactive; mortality [22]: 0%; mortality [23]: 10%; mortality [24]: 0%; mortality [25]: 0%; mortality [26]: 0%; mortality [27]: 50%; mortality [28]: 40%; mortality [29]: 50%; mortality [30]: 20%; mortality [31]: 10%; mortality [32]: 20%; mortality [33]: 40%; mortality [34]: 20%; mortality [35]: 10%; mortality [36]: 20%
CCCCCCCCCCCCCCCC(=O)O [PALMITIC ACID] | 70 | 50 | 80 | 0 | 10 | 0 | 0 | 0 | 0 | inactive | inactive | inactive | inactive | inactive | inactive | inactive | inactive | inactive | inactive | inactive | Activity [21]: inactive; mortality [22]: 0%; mortality [23]: 20%; mortality [24]: 0%; mortality [25]: 0%; mortality [26]: 0%; mortality [27]: 80%; mortality [28]: 80%; mortality [29]: 80%; mortality [30]: 70%; mortality [31]: 50%; mortality [32]: 70%; mortality [33]: 70%; mortality [34]: 50%; mortality [35]: 0%; mortality [36]: 50%
COc1c(O)cc2oc(-c3ccc(O)c(O)c3)c(O)c(=O)c2c1O [PATULETIN] | 100 | 20 | 20 | 50 | 70 | 20 | 20 | 20 | 40 | inactive | inactive | inactive | inactive | inactive | inactive | inactive | inactive | inactive | inactive | inactive | Activity [21]: inactive; mortality [22]: 0%; mortality [23]: 10%; mortality [24]: 0%; mortality [25]: 0%; mortality [26]: 0%; mortality [27]: 60%; mortality [28]: 60%; mortality [29]: 100%; mortality [30]: 40%; mortality [31]: 0%; mortality [32]: 10%; mortality [33]: 20%; mortality [34]: 20%; mortality [35]: 100%; mortality [36]: 100%
